This note sets out measurements from ChEMBL document CHEMBL1148762, “Lysosome and HER3 (ErbB3) selective anticancer agent kahalalide F: semisynthetic modifications and antifungal lead-exploration studies” (J Med Chem, 2007).

Values after ≈ are worked out from the molar mass of the structure shown. Active and inactive are the calls of the source. No cut-off for these calls is given here.

The subject of test [1] is Fusarium proliferatum. Nature of the test: Fungicidal activity against Fusarium proliferatum at 30 uM after 72 hrs by microtiter plate assay. The format is functional, organism-based. The essentials: (§1)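 After 72 h of microtiter broth exposure at 30 µM, 20 µL from each well was plated onto compound-free potato dextrose agar and incubated 3 days at 28 °C. No regrowth was scored fungicidal; regrowth was scored fungistatic.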

Test [2] deals with Fusarium solani. Nature of the test: Fungicidal activity against Fusarium solani at 30 uM after 72 hrs by microtiter assay. The format is functional, organism-based. In outline:
as §1

Test [3] concerns Fusarium oxysporum. The test can be described thus: Fungistatic activity against Fusarium oxysporum at 30 uM after 72 hrs by microtiter plate assay. The test is classed as functional, organism-based. In outline: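 Conidia come from 7-day potato dextrose agar cultures, filtered and set photometrically (625 nm) to 3 × 10^5 conidia/mL. They are exposed to compound at 30 µM in 96-well microdilution broth at 24 ± 1 °C under a 12 h photoperiod. After 72 h, 20 µL per well is subcultured on drug-free potato dextrose agar at 28 °C for 3 days. No regrowth is scored fungicidal; regrowth is scored fungistatic.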

The test system of a further test is Cryptococcus neoformans. Nature of the test: Antimicrobial activity against Cryptococcus neoformans ATCC 90113. The format is functional, organism-based.
Test [4] has as its system Fusarium oxysporum. Nature of the test: Antimicrobial activity against Fusarium oxysporum at 3 uM after 48 hrs by microtiter assay. The format is functional. The essentials: (§2)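 96-well microdilution broth assay with conidia (3 × 10^5 conidia/mL, harvested from 7-day PDA cultures and filtered) against F. oxysporum, F. proliferatum and F. solani at 0.3, 3 and 30 µM. Plates were held at 24 ± 1 °C under a 12 h photoperiod. Growth was read at 620 nm at 24, 48 and 72 h and reported as percent inhibition from mean absorbance with standard error.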

For test [5], the system named is Fusarium proliferatum. Nature of the test: Antimicrobial activity against Fusarium proliferatum at 30 uM after 48 hrs by microtiter assay. The format is functional. In outline:
as §2

In test [6] the test system is Fusarium proliferatum. The test can be described thus: Antimicrobial activity against Fusarium proliferatum at 30 uM after 72 hrs by microtiter assay. The test is classed as functional. The essentials: as §2
In test [7] the test system is Fusarium oxysporum. Nature of the test: Antimicrobial activity against Fusarium oxysporum at 30 uM after 72 hrs by microtiter assay. The format is functional. The essentials: as §2
Test [8] relates to Fusarium oxysporum. The test can be described thus: Antimicrobial activity against Fusarium oxysporum at 0.3 uM after 48 hrs by microtiter assay. The test is classed as functional. The essentials: as §2
Test [9] deals with Fusarium solani. Nature of the test: Antimicrobial activity against Fusarium solani at 3 uM after 48 hrs by microtiter assay. The format is functional. In outline:
as §2

Test [10] relates to Fusarium oxysporum. Nature of the test: Antimicrobial activity against Fusarium oxysporum at 3 uM after 72 hrs by microtiter assay. The format is functional. In outline:
as §2

In test [11] the test system is Fusarium solani. The test can be described thus: Antimicrobial activity against Fusarium solani at 0.3 uM after 72 hrs by microtiter assay. The test is classed as functional. In outline:
as §2

Test [12] concerns Fusarium proliferatum. Nature of the test: Antimicrobial activity against Fusarium proliferatum at 0.3 uM after 72 hrs by microtiter assay. The test is classed as functional. In outline: as §2
Test [13] relates to Fusarium proliferatum. The test can be described thus: Antimicrobial activity against Fusarium proliferatum at 3 uM after 48 hrs by microtiter assay. The test is classed as functional. In outline:
as §2

For test [14], the system named is Fusarium oxysporum. Nature of the test: Antimicrobial activity against Fusarium oxysporum at 30 uM after 48 hrs by microtiter assay. The test is classed as functional. The essentials: as §2
Test [15] relates to Mycobacterium tuberculosis. The test can be described thus: Antibacterial activity against Mycobacterium tuberculosis H37Rv at 16 ug/mL by micro plate alamar blue assay. The format is functional. The essentials: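 M. tuberculosis H37Rv ATCC 27294 grown in BACTEC 12B medium; microplate Alamar blue assay (MABA). Primary screen at a single concentration of 16 µg/mL, read as percent inhibition.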

Test [16] concerns Mycobacterium intracellulare. The test can be described thus: Antimicrobial activity against Mycobacterium intracellular ATCC 23068. The test is classed as functional, organism-based.
In another test the test system is Candida albicans. The test can be described thus: Antimicrobial activity against Candida albicans ATCC 90028. The format is functional, organism-based.
Test [17] deals with Fusarium solani. Nature of the test: Antimicrobial activity against Fusarium solani at 30 uM after 48 hrs by microtiter assay. The test is classed as functional. The essentials:
as §2

Test [18] has as its system Fusarium oxysporum. The test can be described thus: Antimicrobial activity against Fusarium oxysporum at 0.3 uM after 72 hrs by microtiter assay. The test is classed as functional. In outline:
as §2

The test system of test [19] is Fusarium proliferatum. The test can be described thus: Antimicrobial activity against Fusarium proliferatum at 3 uM after 72 hrs by microtiter assay. The test is classed as functional. In outline:
as §2

Test [20] relates to Mycobacterium tuberculosis. The test can be described thus: Antibacterial activity against Mycobacterium tuberculosis H37Rv by micro plate alamar blue assay. The format is functional. On the technique in general: Resazurin is reduced to fluorescent resorufin, in cell work by metabolically active cells.
A further test concerns Aspergillus fumigatus. The test can be described thus: Antimicrobial activity against Aspergillus fumigatus ATCC 90906. The test is classed as functional, organism-based.
The test system of test [21] is Fusarium solani. The test can be described thus: Antimicrobial activity against Fusarium solani at 0.3 uM after 48 hrs by microtiter assay. The test is classed as functional. In outline:
as §2

Test [22] has as its system Fusarium solani. The test can be described thus: Antimicrobial activity against Fusarium solani at 30 uM after 72 hrs by microtiter assay. The format is functional. In outline:
as §2

Test [23] concerns Fusarium solani. The test can be described thus: Antimicrobial activity against Fusarium solani at 3 uM after 72 hrs by microtiter assay. The test is classed as functional. The essentials:
as §2

Test [24] deals with Fusarium proliferatum. Nature of the test: Antimicrobial activity against Fusarium proliferatum at 0.3 uM after 48 hrs by microtiter assay. The test is classed as functional. The essentials:
as §2

Take `C/C=C1\NC(=O)[C@H](Cc2ccccc2)NC(=O)[C@@H](C(C)C)NC(=O)[C@@H]([C@@H](C)CC)NC(=O)[C@H](NC(=O)[C@H](NC(=O)[C@H](CCCNCc2ccncc2)NC(=O)[C@H]2CCCN2C(=O)[C@@H](NC(=O)[C@H](NC(=O)[C@H](NC(=O)[C@@H](NC(=O)CCCC(C)C)C(C)C)[C@H](C)O)C(C)C)C(C)C)[C@@H](C)CC)[C@@H](C)OC(=O)[C@H](C(C)C)NC1=O`: the result in the test on Fusarium proliferatum [1], in the test on Fusarium solani [2] and with Fusarium oxysporum [3] was Active.

Regarding `C/C=C1\NC(=O)[C@H](Cc2ccccc2)NC(=O)[C@@H](C(C)C)NC(=O)[C@@H]([C@@H](C)CC)NC(=O)[C@H](NC(=O)[C@H](NC(=O)[C@H](CCCN)NC(=O)[C@H]2CCCN2C(=O)[C@@H](NC(=O)[C@H](NC(=O)[C@H](NC(=O)[C@@H](NC(=O)CCCC(C)C)C(C)C)[C@H](C)OC(C)=O)C(C)C)C(C)C)[C@@H](C)CC)[C@@H](C)OC(=O)[C@H](C(C)C)NC1=O`, the result in the test on Fusarium proliferatum [1], in the test on Fusarium solani [2] and in the test with Fusarium oxysporum [3] was Active. In addition, the IC50 in the test with Cryptococcus neoformans was 1890 nM; in test [16], 14.3 µM; in the test with Candida albicans, 3.28 µM; in the test with Aspergillus fumigatus it was 3.38 µM. Further, the MFC in the test with Cryptococcus neoformans amounted to 5 µM (≈ 7.6 µg/mL); with Candida albicans, 20 µM (≈ 30.4 µg/mL); against Aspergillus fumigatus it was 10 µM (≈ 15.2 µg/mL). For the same molecule, the MIC with Cryptococcus neoformans was 5 µM (≈ 7.6 µg/mL); in test [16] it was more than 20 µM; against Candida albicans, 10 µM (≈ 15.2 µg/mL); in [20], 15.4 µg/mL (≈ 10.1 µM); in the test on Aspergillus fumigatus, 10 µM (≈ 15.2 µg/mL). Moreover, the inhibition at 3 µM in the test on Fusarium oxysporum [4] came to 0%; with Fusarium solani [9], 0%; with Fusarium oxysporum [10], 0%; in the test on Fusarium proliferatum [13] it was 0%; in the test with Fusarium proliferatum [19], 0.3%; in the test with Fusarium solani [23], 0%. Besides, the inhibition at 30 µM in the test with Fusarium proliferatum [5] worked out at 70.8%; in the test on Fusarium proliferatum [6], 34.7%; in the test with Fusarium oxysporum [7], 74.4%; in the test with Fusarium oxysporum [14], 78.5%; in the test with Fusarium solani [17], 80.9%; in the test on Fusarium solani [22] it was 96.7%. Besides, the inhibition at 0.3 µM in the test on Fusarium oxysporum [8] was determined as 0%; in the test with Fusarium solani [11], 0%; with Fusarium proliferatum [12], 0.3%; in the test with Fusarium oxysporum [18], 0%; in the test on Fusarium solani [21], 0%; in the test with Fusarium proliferatum [24], 0%. This molecule also registered an inhibition at 16 µg/mL in [15] of 94%. This molecule also showed a minimal bactericidal concentration (MBC) in [16] of more than 20 µM.

Usually IC50 stands for the midpoint of a concentration-inhibition curve. A lower IC50 goes with greater potency in that assay. One may read the MIC as the least concentration at which growth counts as inhibited. A word on the inhibition: it is how much of the control response was suppressed. Broadly, the MBC is the lowest tested concentration that kills the bacteria rather than only halting them. A higher MBC goes with less potent killing.
